{"data": "Results collected from several papers", "effect on": "cell growth or viability", "time": "72 h", "note": "Lines come from different studies, so protocols differ."}
{"SMILES": "O=C(O)c1ccc(NCc2cccc(C(F)(F)F)c2)cc1", "cell line": "NCI-H69", "method": "resazurin", "IC50": "> 100000 nM"}
{"SMILES": "CC(C)(C)c1cnc(CSc2cnc(NC(=O)C3CCN(CC(=O)NCCOCCOCCOCCNc4cccc5c4C(=O)N(C4CCC(=O)NC4=O)C5=O)CC3)s2)o1 (centres unmarked)", "cell line": "TC-71", "method": "MTT", "IC50": "21.6 nM"}
{"SMILES": "Cc1cc2c(C(=O)O)cccc2n1-c1nc2c(c(NCc3ccccc3)n1)CCCN2", "cell line": "RPMI-8226", "method": "ATP luminescence", "IC50": "800 nM"}
{"SMILES": "CC(C)(C)c1cnc(CSc2cnc(NC(=O)C3CCN(C(=O)CCCCCN4Cc5cc6c(cc5C4)C(=O)N(C4CCC(=O)NC4=O)C6=O)CC3)s2)o1 (centres unmarked)", "cell line": "TC-71", "method": "MTT", "IC50": "4.71 nM"}
{"SMILES": "COc1cccc(CNc2ccc(C(=O)O)cc2)c1O", "cell line": "NCI-H69", "method": "resazurin", "IC50": "> 100000 nM"}
{"SMILES": "CC(C)(C)c1cnc(CSc2cnc(NC(=O)C3CCN(C(=O)CCCCCCCCCCCN4Cc5cc6c(cc5C4)C(=O)N(C4CCC(=O)NC4=O)C6=O)CC3)s2)o1 (centres unmarked)", "cell line": "TC-71", "method": "MTT", "IC50": "79.9 nM"}
{"SMILES": "Cc1cc2c(C(N)=O)cncc2n1-c1nc2c(c(NCc3ccccc3)n1)CCCN2", "cell line": "RPMI-8226", "method": "ATP luminescence", "IC50": "2900 nM"}
{"SMILES": "COc1ccc(CNc2ccc(C(=O)O)cc2)cc1", "cell line": "NCI-H69", "method": "resazurin", "IC50": "> 100000 nM"}
{"SMILES": "Cc1cc2c(C(N)=O)cccc2n1-c1nc2c(c(NCc3ccccc3O)n1)CCCN2", "cell line": "RPMI-8226", "method": "ATP luminescence", "IC50": "9800 nM"}
{"SMILES": "COc1ccc2c(c1)OC1=C(C(=O)CC(C)(C)C1)C2c1c(C(=O)O)[nH]c2ccccc12 (centres unmarked)", "cell line": "3T3-L1", "method": "MTT", "IC50": "24.5 µg/mL"}
{"SMILES": "CONC(=O)c1cccc2c1cc(C)n2-c1nc2c(c(NCc3ccccc3)n1)CCCN2", "cell line": "RPMI-8226", "method": "ATP luminescence", "IC50": "500 nM"}
{"SMILES": "CSc1ccc(CNc2ccc(C(=O)O)cc2)cc1", "cell line": "NCI-H69", "method": "resazurin", "IC50": "> 100000 nM"}
{"SMILES": "Cc1cc2c(C(N)=O)cccc2n1-c1nc2c(c(NCc3ccccc3)n1)CCCN2", "cell line": "RPMI-8226", "method": "ATP luminescence", "IC50": "900 nM"}
{"SMILES": "O=C(O)c1ccc(NCc2cccc([N+](=O)[O-])c2)cc1", "cell line": "NCI-H69", "method": "resazurin", "IC50": "> 100000 nM"}
{"SMILES": "CC(C)(C)c1cnc(CSc2cnc(NC(=O)C3CCN(C(=O)CCOCCCN4Cc5cc6c(cc5C4)C(=O)N(C4CCC(=O)NC4=O)C6=O)CC3)s2)o1 (centres unmarked)", "cell line": "TC-71", "method": "MTT", "IC50": "16.9 nM"}
{"SMILES": "C=CCn1c(=O)c2cnc(Nc3ccc(N4CCN(C)CC4)cc3)nc2n1-c1ccc2c(n1)[C@@](O)(CC)CC2", "cell line": "OVCAR-3", "method": "ATP luminescence", "IC50": "295 nM"}
{"SMILES": "CC(C)(C)c1cnc(CSc2cnc(NC(=O)C3CCNCC3)s2)o1", "cell line": "TC-71", "method": "MTT", "IC50": "48.9 nM"}
{"SMILES": "CONC(=O)Cc1c(C)n(-c2nc3c(c(NCc4ccccc4)n2)CCCN3)c2ccccc12", "cell line": "RPMI-8226", "method": "ATP luminescence", "IC50": "8000 nM"}
{"SMILES": "COc1cccc(CNc2ccc(C(=O)O)cc2)c1OC", "cell line": "NCI-H69", "method": "resazurin", "IC50": "> 100000 nM"}
{"SMILES": "CC(C)(C)c1cnc(CSc2cnc(NC(=O)C3CCN(C(=O)CCCCCCCCCN4Cc5cc6c(cc5C4)C(=O)N(C4CCC(=O)NC4=O)C6=O)CC3)s2)o1 (centres unmarked)", "cell line": "TC-71", "method": "MTT", "IC50": "71.7 nM"}
